MBD2 DNA inh = inhibitors of MBD2 binding to methylated DNA, primary screen, biochemical, TR-FRET, DNA-binding domain, human; hit rate 0.31% among 370,000; inhibition, % at 4.4 µM; Methyl-CpG-binding domain protein 2 (Homo sapiens), Q9UBB5; AID 686964, 2013; MBD2 binding to methylated oligonucleotide; in the data active means inhibition above about 13%
TDP2 absorb = human TDP2 enzyme inhibitors, primary screen, biochemical, epi absorbance, recombinant enzyme; T5PNP hydrolysis, p-nitrophenol absorbance 415 nm; inhibition, % at 12.8 µM; hit rate 0.34% among 370,000; AID 720702, 2013;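 active means inhibition above the mean of all tested compounds plus 3 SD, set per campaign, cut at about 25% in these data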
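Test system: Human TDP2 enzyme | Reagent: 5 mM T5PNP | Compound dosing: 12.8 µM single point, 1% DMSO | Incubation: Enzyme reaction with compound for 2 h at 37 °C | Technique: p-Nitrophenol epi absorbance | Read-out: % inhibition relative to enzyme-containing and enzyme-free wells | Benchmarks: High control without enzyme, low control DMSO plus TDP2 | Replicates: Singlicate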
UHRF1 MBD2 ctr = UHRF1 methylated DNA binding inhibitors, primary screen, counter-screen for MBD2 inhibitor project, biochemical, TR-FRET, human UHRF1, single concentration. hit rate 0.75% among 370,000. inhibition, % at 4.4 µM. UHRF1 binding to methylated oligo;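 further: UHRF1 SRA domain binding a hemimethylated CpG hairpin DNA probe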
Rin1-Abl PPI inh = inhibitors of Rin1-Abl protein binding, primary screen, biochemical, TR-FRET | Tyrosine-protein kinase ABL1 (Homo sapiens) + Ras and Rab interactor 1 (Homo sapiens), … | inhibition, % at 7.35 µM | hit rate 0.4% among 360,000; in the data active means inhibition above about 5%, passing the limit was not always enough
LEDGF integ inh = blockers of LEDGF/p75-dependent integrase strand transfer – biochemical, TR-FRET, high throughput, primary screen | hit rate 0.64% among 370,000 | HIV-1 integrase (with human LEDGF/p75) | inhibition, % at 3.7 µM | TR-FRET IN-LEDGF/p75 DNA integration, Eu/Cy5;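 active means inhibition above the screen-wide mean plus 3 SD, cut at about 13% in these data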;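 further: signal is the Cy5 over europium emission ratio at 671 and 618 nm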
UHRF1 ctr MBD2 = UHRF1 methylated DNA binding inhibitors, counter-screen for MBD2 inhibitor project, biochemical, TR-FRET, human UHRF1 | AID 720530, 2013 | inhibition, % at 4.4 µM | hit rate 25% among 1,000 | UHRF1 binding to methylated oligonucleotide | shares compounds with MBD2 DNA inh;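 further: UHRF1 SRA domain binding a labeled hemimethylated CpG hairpin DNA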
MBD2 DBD conf = inhibitors of MBD2 binding to methylated DNA, confirmation, biochemical, TR-FRET, DNA-binding domain, human; shares compounds with MBD2 DNA inh; TR-FRET MBD2-DBD binding to methylated oligonucleotide; inhibition, % at 4.4 µM; hit rate 26% among 1,000; AID 720531, 2013; in the data active means inhibition above about 14%
Hits are given with their value; - = inactive; . = no result shown. In the library only some 1.9% were active in any assay of this set; here they are far more common. Unless noted, no stated cut-off is given here; in the data, active means inhibition above about 21%; inactive means the rest.

SMILES | MBD2 DNA inh | TDP2 absorb | UHRF1 MBD2 ctr | Rin1-Abl PPI inh | LEDGF integ inh | UHRF1 ctr MBD2 | MBD2 DBD conf
CC(=O)Nc1nc2ncccn2c1-c1ccc(F)c(F)c1 | - | - | - | . | - | . | .
COC(=O)[C@]12C[C@H](CC(=O)NCCCN3CCCC3=O)C(=O)N(Cc3cccc4ccccc34)C1=C[C@H](C(C)C)O[C@@H]2C1CC1 | - | - | - | . | - | . | .
CCOC(=O)N1CCN(C(=O)C[C@H]2C[C@@]3(C(=O)OC)C(=C[C@H](COCc4ccccc4)O[C@@H]3C)N(Cc3ccccc3)C2=O)CC1 | - | - | - | . | - | . | .
COCCNc1ncnc2c1ncn2[C@H]1CN(Cc2ccc(F)cc2)C[C@@H](CO)O1 | - | - | - | - | - | . | .
Cc1ccc(SCCN2CCC(C(C)(C)C)CCC2=O)cc1 (configuration not stated) | 14 | - | 30 | - | - | - | -
CC1CCCCC1NC(=O)CSc1nncs1 (configuration not stated) | 14 | - | - | - | - | - | -
CC(=O)Nc1ccccc1-c1ccc(C)o1 | 19 | - | - | - | - | - | -
Cc1cc(N2CCOc3ccccc32)nc2ccccc12 | - | - | - | . | - | . | .
Cc1nc(SCc2ccc(F)cc2)n[nH]1 | - | - | - | - | - | . | .
O=C(O)C1CCCCC1C(=O)Nc1cccc(Br)c1 (configuration not stated) | 40 | - | 67 | - | - | 63 | 41
CC(=O)N1CCN(C2=NC(=O)N(c3ccc(Br)cc3)C(=O)C2)CC1 | - | - | - | . | - | . | .
COc1ccccc1NC(=O)COC(=O)c1cc2c(s1)CCC2 | - | - | - | - | - | . | .
COc1ccc(-c2cc(-c3ccccc3)c(C#N)c(=S)[nH]2)cc1 | 21 | - | - | - | - | - | -
O=[N+]([O-])c1ccc(COc2cccc(CNc3ccc(F)cc3)c2)cc1 | - | - | - | - | - | . | .
COc1cccc(-c2cc(C(=O)NC3CCCC3)no2)c1 | 16 | - | - | - | - | - | -
O=C1CC(c2ccco2)CC(O)=C1C=Nc1ccccc1-c1ccccc1 (configuration not stated) | - | - | - | - | - | . | .
CN(Cc1ccc(Cl)cc1)C(=O)c1ccc(S(=O)(=O)NCc2ccco2)cc1 | 37 | - | - | - | - | - | -
CCCCCC(=O)Nc1cc(S(=O)(=O)O)cc2cc(S(=O)(=O)O)cc(O)c12 | 97 | - | 99 | - | 91 | 103 | 113
COc1ccc(S(=O)(=O)NCC(=O)N(CC(=O)NCC2CCCO2)Cc2ccc(F)cc2)cc1 (configuration not stated) | 14 | - | - | - | - | - | -
COCCCNC(=O)C[C@H]1C[C@@]2(C(=O)OC)C(=C[C@H](C3CCCC3)O[C@@H]2C)N(Cc2ccc(Cl)cc2Cl)C1=O | - | - | - | . | - | . | .
Cc1cccc2cc(C(c3nnnn3CC3CCCO3)N3CCCc4ccccc43)c(=O)[nH]c12 (configuration not stated) | 18 | - | - | - | - | - | -
COc1ccc(-n2nnnc2-c2ccc(S(C)(=O)=O)cc2Cl)cc1 | 13 | - | 24 | - | - | - | -
COc1ccc(CSC(=N)N)cc1[N+](=O)[O-] | - | - | - | - | - | . | .
